Measured values published in ChEMBL document CHEMBL1123340, “Synthesis and analgesic evaluation of 4-(2-heptyloxy)-7-[(Z)-(3-hydroxycyclohexyl)]indole: a caveat on indole-phenol bioisosterism” (1986).

Assays:
Format in all cases: functional
Mus musculus [1] = experiment: Compound was tested at a dose of 20 mg/kg administered subcutaneously for a pretreatment time of 60 min for analgesic activity using phenylbenzoquinone (PBQ); conditions: route subcutaneous
Procedure, shortened: (§1)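 Mouse phenylbenzoquinone (PBQ) writhing test. Test drug is given sc, ip or iv at the stated pretreatment time before PBQ injection. Mice are placed in individual observation boxes, and total writhes per group are counted over the following 15 min. Vehicle is emulphor/ethanol/saline (1:1:18), diluted from a 1:1 emulphor/ethanol stock, and vehicle-injected controls are run. Result is % inhibition of writhing versus vehicle controls.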

Mus musculus [2] = experiment: Inhibition of the Mouse PBQ Writhing at a dose of 10 mg/kg sc after 60 min; conditions: 1 h, route subcutaneous; procedure, shortened: as §1
Mus musculus [3] = experiment: Inhibition of the Mouse PBQ Writhing at a dose of 20 mg/kg sc after 60 min; conditions: 1 h, route subcutaneous; procedure, shortened: as §1
Mus musculus [4] = experiment: Compound was tested at a dose of 10 mg/kg administered subcutaneously for a pretreatment time of 60 min for analgesic activity using phenylbenzoquinone (PBQ); conditions: route subcutaneous; procedure, shortened: as §1
Mus musculus [5] = experiment: Inhibition of the Mouse PBQ Writhing at a dose of 5 mg/kg sc after 60 min; conditions: 1 h, route subcutaneous; procedure, shortened: as §1
Mus musculus [6] = experiment: Compound was tested at a dose of 5 mg/kg administered subcutaneously for a pretreatment time of 60 min for analgesic activity using phenylbenzoquinone (PBQ); conditions: route subcutaneous; procedure, shortened: as §1
Mus musculus [7] = experiment: Compound was tested at a dose of 20 mg/kg administered intraperitoneally for a pretreatment time of 60 min; conditions: route intraperitoneal; procedure, shortened: as §1
Mus musculus [8] = experiment: Compound was tested at a dose of 20 mg/kg administered subcutaneously for a pretreatment time of 120 min for analgesic activity using phenylbenzoquinone (PBQ); conditions: route subcutaneous; procedure, shortened: as §1
Mus musculus [9] = experiment: Compound was tested at a dose of 20 mg/kg administered intravenously for a pretreatment time of 10 min; conditions: route intravenous; procedure, shortened: as §1
Mus musculus [10] = experiment: Inhibition of the Mouse PBQ Writhing at a dose of 20 mg/kg iv afer 10 min; procedure, shortened: as §1
Mus musculus [11] = experiment: Inhibition of the Mouse PBQ Writhing at a dose of 20 mg/kg sc after 120 min; conditions: 2 h, route subcutaneous; procedure, shortened: as §1
Mus musculus [12] = experiment: Inhibition of the Mouse PBQ Writhing at a dose of 20 mg/kg sc after 15 min; conditions: 0.25 h, route subcutaneous; procedure, shortened: as §1
Mus musculus [13] = experiment: Compound was tested at a dose of 20 mg/kg administered intraperitoneally for a pretreatment time of 20 min for analgesic activity using phenyl benzoquinone; conditions: route intraperitoneal; procedure, shortened: as §1
Mus musculus [14] = experiment: Inhibition of the Mouse PBQ Writhing at a dose of 20 mg/kg iv afer 30 min; conditions: 0.5 h; procedure, shortened: as §1
Mus musculus [15] = experiment: Compound was tested at a dose of 20 mg/kg administered subcutaneously for a pretreatment time of 15 min for analgesic activity using phenylbenzoquinone (PBQ); conditions: route subcutaneous; procedure, shortened: as §1
Mus musculus [16] = experiment: Inhibition of the Mouse PBQ Writhing at a dose of 20 mg/kg ip afer 60 min; conditions: 1 h, route intraperitoneal; procedure, shortened: as §1
Mus musculus [17] = experiment: Inhibition of the Mouse PBQ Writhing at a dose of 20 mg/kg ip afer 20 min; conditions: route intraperitoneal; procedure, shortened: as §1

SMILES	Analgesic activity (Mus musculus [1])	inhibition in vivo at 10 mg/kg (Mus musculus [2])	inhibition in vivo at 20 mg/kg (Mus musculus [3])	Analgesic activity (Mus musculus [4])	inhibition in vivo at 5 mg/kg (Mus musculus [5])	Analgesic activity (Mus musculus [6])	Analgesic activity (Mus musculus [7])	Analgesic activity (Mus musculus [8])	Analgesic activity (Mus musculus [9])	inhibition in vivo at 20 mg/kg (Mus musculus [10])	inhibition in vivo at 20 mg/kg (Mus musculus [11])	inhibition in vivo at 20 mg/kg (Mus musculus [12])	Analgesic activity (Mus musculus [13])	inhibition in vivo at 20 mg/kg (Mus musculus [14])	Analgesic activity (Mus musculus [15])	inhibition in vivo at 20 mg/kg (Mus musculus [16])	inhibition in vivo at 20 mg/kg (Mus musculus [17])
CCCCCC(C)Oc1ccc([C@H]2CCC[C@@H](O)C2)c(O)c1 (some centres undefined)	2.9	54.5%	91.4%	15.3	29.2%	23.8	–	–	–	–	–	–	–	–	–	–	–
CCCCCC(C)Oc1ccc([C@H]2CCC[C@@H](O)C2)c2[nH]ccc12 (some centres undefined)	27.2	–	0%	–	–	–	29.2	32.4	24.8	20.3%	0%	21.6%	24.4	0%	16.7	0%	10%
